The EternaBench riboswitch data

Test system: MS2 coat protein
Experiment: apparent Kd, MS2 coat protein; higher = weaker binding; RNA-MaP array; FMN 200 µM where present
Procedure, shortened: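 Designs were transcribed by stalled E. coli RNA polymerase on Illumina sequencing-chip clusters. They were titrated with SNAP-549-labelled MS2 coat protein from 0.7 or 1.5 nM, doubling to 3 µM, in 100 mM Tris-HCl pH 7.5, 80 mM KCl, 4 mM MgCl2, BSA, DTT, yeast tRNA and Tween-20, without and then with constant ligand. The apparent Kd is the median of filtered per-cluster fits after normalisation of green signal to red-channel RNA signal and control-cluster median Fmax.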

[1] = designed as: ON switch for flavin mononucleotide, no ligand
[2] = ligand present: flavin mononucleotide, designed as: ON switch for flavin mononucleotide
[3] = designed as: OFF switch for flavin mononucleotide, no ligand
[4] = ligand present: flavin mononucleotide, designed as: OFF switch for flavin mononucleotide

Row | Sequence | apparent Kd [1] [nM] | apparent Kd [2] [nM] | apparent Kd [3] [nM] | apparent Kd [4] [nM]
1 | GUAGCUACUUUUAUACAUGAGGAUCACCCAUGUUACUUGGGUAAGGAUAUUGAUGUUAUGAUUAUCAAGAAGGUACUAUGCUAC | 136 | 30 | – | –
2 | GGUCGUCACAUUAACAUGAGGAUCACCCAUGUGAAAACACAUGAGGAUAUGCAUCCUAAUUGGAUGCAGAAGGCAUGGACGACC | 24.7 | 6.28 | – | –
3 | AAGUCCAGAGGAUAUCAGACGCGGCACAUGAGGAUCACCCAUGUAUUCCCGUCUGCCGACUGAGAAGGUUGGAAAG | – | – | 12 | 17.8
4 | AAAUAAAUUAGCAUGAUAUCUUCACAUGAGGAUCACCCAUGUCAGGAUAUUUGUCCUAAAAGGACAGAGAAGGGACAUGCUAUA | – | – | 5.78 | 7.76
5 | AAAAAUCGAGGAUAUACAUGAGGAUCACCCAUGUGGGACCAAGAAAACACAAAAGAAAGUAGAAGGCGAUAAAA | – | – | 29.2 | 113
6 | GGCAGACAUGAGGAUCACCCAUGUCAGGAUAUGUGGCGAUCGUCGAUAGACGAUAGCCACAGAAGGGACAUGCC | – | – | 23.9 | 39.5
7 | AUAUUGUGAGGAUAUGAACUUUGUAUCGAAAGAUACUAAGUUCAGAAGGCACAUGAGGAUCACCCAUGUUUCUC | – | – | 82.2 | 1130
8 | GUGUACAUAUCAGGAUAUCUAUUUCCUACAUGAGGAUCACCCAUGUAGGUGAUCACCCAAGUAAAGGAGAAGGGAUAUGUAUAC | 78.7 | 24.5 | – | –
9 | CUGGAUCACGCAGGAUAUUACAUGAGGAUCACCCAUGUCAGGACUGCAAUAUCGUCUCCUCGGUGUGAGAAGGGCGGAAUCAUU | – | – | 15 | 27
10 | AGAUUUGUACAUGAGGAUCACCCAUGUUAAUAGGUGGUUGUCAGAAGGCAUUAUUAGAGUUUUAAUGAGGAUAUGAAUUUACAA | – | 541 | – | –
11 | AUGUAUCGCCUCGAGGAUAUCCUGUCAUGCACAUGAGGAUCACCCAUGUAAGAGCGAGUUUAAUGGGAGAAGGCGAGUUCUCGGU | 111 | 35 | – | –
12 | ACAUGAGGAUCACCCAUGUAGAAUGAAGAAGGUAGAUACUUGAGACUCACCCAUGUACAUAGGACUAAGGAUAUUCUAAUAAUU | 14.1 | 10.7 | – | –
13 | ACAAUAAAGGGUCUGGUUCCAUACAUGAGGAUCACCCAUGUCAAGGAUAUAACGGACGGGCGCCGUUAGAAGGUGACGACUGCG | – | – | 132 | 401
14 | GGAUGAUAGACAGGAUAUUGAUUGUAAUUAUGUCAAGAAGGGUCUUUGAUUUAAACGACCAGUUACAUGAGGAUCACCCAUGUU | 30.7 | 21 | – | –
15 | GCGCAUGUCACAGGAUAUCCCAUAGUGUACAUGAGGAUCACCCAUGUACUGCAAUGCAGACACAAGGAGAAGGGUGAGACUCGU | 84.8 | 96.7 | – | –
16 | CGGAGGUCAGGAUAUGCAUGGCGGGACUUGCGUCGUGGCGUGCAGAAGGGACAUGAGGAUCACCCAUGUGGAGU | – | – | 147 | 216
17 | CGCAAUGAUGGUAGUAAUAGAGCAUAGGAUAUGCUUGUACAUGAGGAUCACCCAUGUUAUAUUUUGCAGAAGGGUGUAAUUGCG | 309 | 159 | – | –
18 | UGUCGGAGCAGAGGAUAUUACAUGAGGAUCACCCAUGUUUGAACCAAUAGCUGGAAACAGCAAUGUAAGAAGGCUGCUCCGACA | – | – | 91.2 | 242
19 | GGAUAGUGUCGUUAUCCGUAGCGAACAUGAGGAUCACCCAUGUAGGAUAUGUUAUUAAACUAAUAACAGAAGGACGUUGGUCUC | – | – | 66.2 | 434
20 | AUGGACGUCGUAGGAUAUGUAGGAUUCUCGUACAUGAGGAUCACCCAUGUUGACGUCAAGGUCGGACAGAAGGGCGGUGUCUAU | 584 | 65.4 | – | –
21 | UAGAAGUCAGGAUAUCCAUGGCGGCACUUGCGUGGUGGCGUGGAGAAGGGACAUGAGGAUCACCCAUGUAAAGA | – | – | 54.4 | 42

Row | Sequence | apparent Kd [1] [nM] | apparent Kd [2] [nM] | apparent Kd [3] [nM] | apparent Kd [4] [nM]
22 | AAAAAGUGAGGAUAUGGAAAAAAAAAAAAAAAAAAAAAAAACCAGAAGGCACAUGAGGAUCACCCAUGUAAAAA | – | – | 39.6 | 39.4
23 | AAGGCAAUGUCAUGCCCACCGGACAGAAGGCAAUGUGGGCAGCCCGACAUGAGGAUCACCCAUGUUGAGGAUAUGUCCCGUCCU | – | – | 2.72 | 2.85
24 | CUUUUGUGAGGAUAUCAGUAGUAAAUAAAUAAAAUUACUAUUGAGAAGGCACAUGAGGAUCACCCAUGUUCCUC | – | – | 34.7 | 184
25 | AUAUAACCUAGCAAAAUUUAAUAACAUGAGGAUCACCCAUGUAGAAGGCUGUCCUAAAAUAGGACAGAGGAUAUACGUGCUAGG | – | – | 5.43 | 6.73
26 | GUCAUUGACAAGAAGGCAAACAUGAGGAUCACCCAUGUUCUGCAUGUAUAUUGAGGAUAUUGCCAAUGCAUGUGGAUCACCCAA | – | – | 6.92 | 11
27 | GCUAUUGAUGUAGGAUAUGAUAUAGAAGCUAUGUCAGAAGGACAUGAGGAUCACCCAUGUCAAUGGAUGGAGAGAAGAAAUGGC | – | – | 62.6 | 75
28 | CCCACGCAUGAGAAGGGACAGGCGUGCAAUUCGACAUGAGGAUCACCCAUGUCAGGAUAUCAGUUAAGGUGGGCAGAACCGAUG | – | – | 15.4 | 57.3
29 | CAAUUUAUAACAGGAUAUGUAAUACAAUAGUAAAUAGAAGGGUUUUAUACAUGAGGAUCACCCAUGUCAUGUGUCAUAAUUACC | – | – | 36.4 | 29.5
30 | AAAUAACCUAGCAAAAUUUCCUAACAUGAGGAUCACCCAUGUAGAAGGCUGUCCUAAAAUAGGACAGAGGAUAUACGUGCUAGG | – | – | 5.01 | 7
31 | AGAUAACACCAGAAGGACAUGAGGAUCACCCAUGUAGGAUAUGGGCAUCACUCGAGAAAGAUACGACCAAAGGGACACGCGGUC | 124 | 9.97 | – | –
32 | AGCUAAAUGUCAGGAUAUGCCCGCCAGGUGGAAGCAGAAGGGACAUACCAGACAUGAGGAUCACCCAUGUAAACUGGGUAAGAA | 142 | 126 | – | –
33 | GAUAGGACAGAGAAGGACAUAGCUAGAGAUACUAGCAUAAGAACCUUCACAUGAGGAUCACCCAUGUAGGAUAUCUGUCCUAUC | – | – | 3.74 | 4.85
34 | ACUUAAAUACCCAAAAGUCGGGCGGAGGAUAUGGAGCUUCCACCACAUGAGGAUCACCCAUGUCUUCAGAAGGCCGCCCUUGGA | – | 11.2 | – | –
35 | GGAAAGUCAGGAUAUGGAUAAUAAAUACAAAUAGAAACAAACCAGAAGGGACAUGAGGAUCACCCAUGUAAACA | – | – | 24.1 | 23.1
36 | CUCGUGUAAGGAUAUGCGAGCCACGGAAAUAAAACGUGGAGGUAGAAGGUACAUGAGGAUCACCCAUGUAAAAC | – | – | 25.4 | 85.3
37 | ACGUUUUUUGAGGAUAUGCGAUAGUUUUAUAUCGUAGAAGGCGAUACAUGAGGAUCACCCAUGUUUAUGGGCAU | – | – | 167 | 197
38 | GCAUGACAUGUAGGAUAUCGAGCGCCGAGCGCUCGAGAAGGACAUGAGGAUCACCCAUGUAUUCCGAAUGAAUCAAGUCAUGCA | – | – | 14.3 | 16.2
39 | AUGUGCCUAGGAUAUACAUGAGGAUCACCCAUGUUAACACUGCAAUCAAGUUAAUAUUGUAGAAGGAGGUGUAA | – | – | 27.6 | 27.5
40 | UGUUUGCGGCAGGAUAUCCAUCCGCGGUGUGGUGGAGAAGGGCUGACAUGAGGAUCACCCAUGUGCGUCCUGUA | – | – | 19.4 | 27.5
41 | ACUUUUUAUGGACAUGAGGAUCACCCAUGUGCCUUGGGCCUCAAGGAUAUAGUAAUUGUCGUGUACUAGAAGGUGAAGCCAUUA | 77.2 | 27.9 | – | –
42 | AAGAAACAUGAGGAUCACCCAUGUGAGGAUAUGAAAAAGAAAAGAAAAGAAAGAAGGUUCAGAAGGCACAAAGG | – | – | 32.8 | 64.8
